In brackets after ≈: the same amount, converted by molar mass.

One data set has as its system Candida parapsilosis. As to the kind of experiment: Antifungal activity against Candida parapsilosis ATCC 22019 at 35 degC after 48 hrs by broth microdilution test. The conditions noted are these: Lodderomyces parapsilosis, ATCC 22019, 48 h; for MFC: read-out: MFC; for MIC: read-out: MIC. Format: functional. Put shortly:
(§1)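 Broth microdilution per NCCLS M27-A2. Stocks in 100% DMSO, diluted in RPMI 1640 with 0.165 M MOPS at pH 7.0; final range 0.25–128 µg/mL. Inoculum 1000–5000 cells/mL from SDA subcultures. […] C. parapsilosis ATCC22019 served as QC strain.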
A general note: Dilution methods test growth across graded concentrations, often in twofold steps.

Data set [1] in a line: Cytotoxicity against human U937 cells assessed as reduction of cell viability after 24 hrs by MTT assay. It is filed as cell-based, U-937. Put shortly:
(§2)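 U937 and K562 cells, from ATCC, plated at 5 × 10^4/mL in phenol-red-free RPMI-1640 with 20% FBS and penicillin/streptomycin. Compounds added 2 h later at 25–100 µg/mL, then 24 h at 37 °C. MTT at 1 mg/mL for 3 h, formazan dissolved in isopropanol with 0.1 N HCl, absorbance read at 570 nm. CC50 is the concentration reducing viability by 50% versus the drug-free control.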
(In general: Tetrazolium dyes change colour on reduction, which living cells bring about.)

Data set [2] in a line: Therapeutic index, ratio of CC50 for human K562 cells to MIC90 for Candida albicans ATCC 10261. It is filed as cell-based. Put shortly: (§3)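 Therapeutic index calculated as CC50 in the given cell line divided by MIC90.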
Data set [3] deals with Arthrodermataceae. As to the kind of experiment: Antifungal activity against dermatophytes at 28 degC after 7 days by broth microdilution test. Format: functional. The conditions noted are these: 168 h. Put shortly: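 Ten clinical isolates (two M. canis, five M. gypseum, three T. mentagrophytes) tested by NCCLS M38-A broth microdilution in MOPS-buffered RPMI 1640, pH 7.0, over 0.25–128 µg/mL. Conidial/hyphal suspension from PDA slants (28 °C, 7 days) adjusted to 65–70% transmittance at OD530, then diluted 1:50.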

In data set [4] the test system is Candida albicans. As to the kind of experiment: Antifungal activity against fluconazole-resistant Candida albicans isolated from oropharyngeal or vaginal disease patient after 48 hrs by broth microdilution test. Format: functional.
The subject of data set [5] is Candida albicans. Nature of the data set: Antifungal activity against Candida albicans ATCC 10261 at 35 degC after 48 hrs by broth microdilution test. It is filed as functional. The following applies: Candida albicans, ATCC 10261, 48 h; for MIC: read-out: MIC; for MIC50: read-out: MIC50; for MIC90: read-out: MIC90. Put shortly: as §1
Data set [6] can be described thus: Therapeutic index, ratio of CC50 for human U937 cells to MIC90 for Candida albicans ATCC 10261. Format: cell-based, U-937. Put shortly:
as §3

For data set [7], the system named is Candida albicans. Nature of the data set: Antifungal activity against fluconazole-sensitive Candida albicans Fe40 at 35 degC after 48 hrs by broth microdilution test. It is filed as functional. Put shortly:
as §1

The test system of data set [8] is Arthrodermataceae. As to the kind of experiment: Antifungal activity against dermatophytes at 28 degC after 48 to 96 hrs by broth microdilution test.
Data set [9] concerns Candida albicans. As to the kind of experiment: Antifungal activity against Candida albicans ATCC 10261 at 35 degC after 48 to 96 hrs by broth microdilution test. The conditions noted are these: for MFC: Candida albicans, ATCC 10261, read-out: MFC. It is filed as functional. Summed up: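 Minimal fungicidal concentration for Candida. […] MFC is the lowest concentration allowing fewer than two colonies (99% killing).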

Data set [10] relates to Arthrodermataceae. Nature of the data set: Antifungal activity against dermatophytes at 28 degC after 5 days by broth microdilution test. The following applies: for MFC: Arthrodermataceae.
A short description of data set [11]: Cytotoxicity against human K562 cells after assessed as reduction of cell viability 24 hrs by MTT assay. Format: cell-based. Summed up:
as §2

`Cc1ccc(OC(CCn2ccnc2)c2ccc(Cl)cc2)cc1` (stereo not drawn): the MFC with Candida parapsilosis came to 4 µg/mL (≈ 12.2 µM); with Candida albicans [9], 10 µg/mL (≈ 30.6 µM); against Arthrodermataceae [10], 28.8 µg/mL (≈ 88.1 µM). The MIC came to 2 µg/mL (≈ 6.12 µM) in the data set with Candida parapsilosis; 4.6 µg/mL (≈ 14.1 µM) against Arthrodermataceae [3]; 5.6 µg/mL (≈ 17.1 µM) in the data set on Candida albicans [4]; 3.2 µg/mL (≈ 9.79 µM) in the data set on Candida albicans [5]; 2 µg/mL (≈ 6.12 µM) with Candida albicans [7]. For the same compound, the CC50 at 24 h amounted to 325 µM in data set [1] and 227 µM in data set [11]. Further, the selectivity ratio stood at 56.8 in data set [2] and 81.3 in data set [6]. For the same compound, the MIC50 against Arthrodermataceae [3] was found to be 4 µg/mL (≈ 12.2 µM); with Candida albicans [5], 2 µg/mL (≈ 6.12 µM). Moreover, the MIC90 with Arthrodermataceae [3] came to 8 µg/mL (≈ 24.5 µM); in the data set on Candida albicans [5], 4 µg/mL (≈ 12.2 µM). Also, the MFC50 is 32 µg/mL (≈ 97.9 µM) in the data set on Arthrodermataceae [8] and 8 µg/mL (≈ 24.5 µM) against Candida albicans [9]. Moreover, the MFC90 is 16 µg/mL (≈ 49 µM) against Candida albicans [9] and 32 µg/mL (≈ 97.9 µM) in the data set on Arthrodermataceae [10].

As to `Cc1ccc(OC(CCCn2ccnc2)c2ccc(Cl)cc2)cc1` (stereo not drawn), in the data set on Candida parapsilosis, the MFC worked out at 0.25 µg/mL (≈ 0.733 µM) and the MIC is 0.03 µg/mL (≈ 0.088 µM). Also, the CC50 at 24 h in data set [1] stood at 350 µM. Also, the selectivity ratio in [2] was 64.8. In the data set on Candida albicans [5], the MIC is 2.1 µg/mL (≈ 6.16 µM), the MIC50 was found to be 2 µg/mL (≈ 5.87 µM) and the MIC90 was determined as 4 µg/mL (≈ 11.7 µM). Besides, the selectivity ratio in data set [6] amounted to 87.5. For the same compound, in the data set with Candida albicans [9], the MFC50 worked out at 4 µg/mL (≈ 11.7 µM), the MFC90 came to 8 µg/mL (≈ 23.5 µM) and the MFC was 5.6 µg/mL (≈ 16.4 µM). For the same compound, in data set [11], the CC50 at 24 h came to 259 µM.

For the compound `Cc1ccc(C(CCn2ccnc2)Oc2ccc(Cl)cc2)cc1` (stereo not drawn), the MFC was found to be 8 µg/mL (≈ 24.5 µM) in the data set on Candida parapsilosis, 12 µg/mL (≈ 36.7 µM) in the data set on Candida albicans [9] and 25.6 µg/mL (≈ 78.3 µM) in the data set with Arthrodermataceae [10]. The MIC in the data set with Candida parapsilosis is 4 µg/mL (≈ 12.2 µM); in the data set with Arthrodermataceae [3], 3.8 µg/mL (≈ 11.6 µM); in the data set with Candida albicans [4], 3.6 µg/mL (≈ 11 µM); in the data set on Candida albicans [5] it was 2.4 µg/mL (≈ 7.34 µM); in the data set on Candida albicans [7], 2 µg/mL (≈ 6.12 µM). The CC50 at 24 h in [1] came to 168 µM; in data set [11], 171 µM. In addition, the selectivity ratio in data set [2] turned out to be 42.8; in data set [6] it was 42. For the same compound, the MIC50 turned out to be 4 µg/mL (≈ 12.2 µM) with Arthrodermataceae [3] and 2 µg/mL (≈ 6.12 µM) with Candida albicans [5]. For the same compound, the MIC90 with Arthrodermataceae [3] and in the data set on Candida albicans [5] was 4 µg/mL (≈ 12.2 µM) throughout. In addition, the MFC50 was determined as 32 µg/mL (≈ 97.9 µM) with Arthrodermataceae [8] and 8 µg/mL (≈ 24.5 µM) against Candida albicans [9]. In addition, the MFC90 is 16 µg/mL (≈ 49 µM) with Candida albicans [9] and 32 µg/mL (≈ 97.9 µM) with Arthrodermataceae [10].

Consider `Clc1ccc(COC(Cn2ccnc2)c2ccc(Cl)cc2Cl)cc1` (stereo not drawn) [ECONAZOLE], for which the MFC was determined as 2 µg/mL (≈ 5.24 µM) with Candida parapsilosis, 15 µg/mL (≈ 39.4 µM) with Candida albicans [9] and 6 µg/mL (≈ 15.7 µM) with Arthrodermataceae [10]. Besides, the MIC came out at 2 µg/mL (≈ 5.24 µM) in the data set with Candida parapsilosis, 2.1 µg/mL (≈ 5.5 µM) with Arthrodermataceae [3] and 4.3 µg/mL (≈ 11.3 µM) in the data set on Candida albicans [5]. Further, the CC50 at 24 h in data set [1] stood at 108 µM; in data set [11], 70 µM. Further, the selectivity ratio came out at 8.8 in data set [2] and 13.5 in data set [6]. The MIC50 in the data set with Arthrodermataceae [3] turned out to be 1 µg/mL (≈ 2.62 µM); with Candida albicans [5] it was 4 µg/mL (≈ 10.5 µM). Moreover, the values for the MIC90 in the data set with Arthrodermataceae [3] and in the data set with Candida albicans [5] were 4 µg/mL (≈ 10.5 µM) and 8 µg/mL (≈ 21 µM), respectively. Besides, the figures for the MFC50 against Arthrodermataceae [8] and in the data set with Candida albicans [9] were 4 µg/mL (≈ 10.5 µM) and 16 µg/mL (≈ 41.9 µM), respectively. In addition, the MFC90 in the data set with Candida albicans [9] came to 32 µg/mL (≈ 83.8 µM); against Arthrodermataceae [10] it was 8 µg/mL (≈ 21 µM).

In the case of `Clc1ccc(OC(CCn2ccnc2)c2ccccc2)cc1` (stereo not drawn), the MFC in the data set with Candida parapsilosis was determined as 32 µg/mL (≈ 102 µM); in the data set on Candida albicans [9], 10.3 µg/mL (≈ 32.9 µM); with Arthrodermataceae [10] it was 25.6 µg/mL (≈ 81.8 µM). Besides, the MIC was found to be 4 µg/mL (≈ 12.8 µM) in the data set with Candida parapsilosis; 18.4 µg/mL (≈ 58.8 µM) with Arthrodermataceae [3]; 6.4 µg/mL (≈ 20.5 µM) in the data set on Candida albicans [4]; 3.3 µg/mL (≈ 10.5 µM) in the data set with Candida albicans [5]; 2 µg/mL (≈ 6.39 µM) against Candida albicans [7]. Besides, the CC50 at 24 h in data set [1] came to 200 µM; in data set [11] it was 256 µM. Besides, the MIC50 against Arthrodermataceae [3] turned out to be 16 µg/mL (≈ 51.2 µM); in the data set on Candida albicans [5], 2 µg/mL (≈ 6.39 µM). For the same compound, the figures for the MIC90 in the data set with Arthrodermataceae [3] and in the data set with Candida albicans [5] were 32 µg/mL (≈ 102 µM) and 4 µg/mL (≈ 12.8 µM), respectively. The MFC50 in the data set on Arthrodermataceae [8] was determined as 16 µg/mL (≈ 51.2 µM); in the data set with Candida albicans [9], 8 µg/mL (≈ 25.6 µM). Moreover, the values for the MFC90 in the data set with Candida albicans [9] and with Arthrodermataceae [10] were 16 µg/mL (≈ 51.2 µM) and 32 µg/mL (≈ 102 µM), respectively.

Usually MFC stands for the smallest concentration meeting the test's criterion for killing the fungus. One may read the MIC as the lowest concentration found to suppress growth. As usually defined, the CC50 is the concentration that lowers cell viability or growth by half. Broadly, the MIC50 is the lowest concentration that inhibits either 50% of growth or 50% of the strains tested, depending on the study. What is called MIC90 is an inhibitory concentration at the 90% level, which refers to growth in some studies and to a panel of isolates in others.
